# HSF1 inh: HSF1 inhibition; NIH3T3-HGL HSE-luciferase, MG132-induced, luminescence 8 h; stronger effect = lower value; hit rate 0.77% among 300,000; activity change, negative = inhibition, % at 7.5 µM (by protocol);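 active = more than half of replicate wells show activity change below -50%, luminescence cut by over half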;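 also: luciferase reports HSF-1 transcriptional activity via heat shock element; 0% = median of DMSO wells and -100% = zero luminescence signal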
# HSF-1 act: increases HSF-1 driven luciferase reporter signal; NIH3T3-HGL HSF-1 luciferase reporter, MG132, 8 h; 100% = twice DMSO control signal; activation, % at 9 µM; hit rate 1.7% among 300,000; AID 504408;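 active = mean replicate activation of at least 50% with a set share of replicates each reaching 50%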;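 also: 0% = median of the neutral control wells and 100% = twice that signal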
# T cruzi repl: T. cruzi replication inhibition; hit rate 1.4% among 300,000; inhibition, % (test concentration not listed); AID 1885; T. cruzi beta-gal in NIH3T3, luminescence, 90 h;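 active = mean inhibition across valid replicates above about 55%, limit read from the data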;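 also: signal also drops with host cell toxicity which is not excluded here; 0% = plate median of DMSO wells and 100% = zero luminescence signal; higher percent means less beta-gal luminescence so fewer parasites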
#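 Material: NIH/3T3 host cells with β-galactosidase reporter T. cruzi; Input: 5,000 host fibroblasts per well; Medium: DMEM, 2% fetal bovine serum; Compound: 50 nL DMSO compound solution per well; Schedule: 3 h host attachment, then at least 90 h co-culture; Detection: luminescent β-galactosidase signal after 60 min lysis.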
# Jurkat NFkB inh: inhibitors of the PMA/ionomycin-induced NF-kB reporter in Jurkat cells; inhibition, % at 4 µM; hit rate 0.53% among 330,000; PMA/ionomycin-induced NF-kB luciferase reporter, luminescence; AID 435003; in the data active = inhibition above about 50%
# 697 NFkB inh: inhibitors of the PMA/ionomycin-induced NF-kB reporter in 697 B cells; inhibition, % at 4 µM; 697 B-cell NF-kB luciferase reporter, 16 h; hit rate 0.33% among 330,000; in the data active = inhibition above about 35%
# GPR7 antagonist: human neuropeptides B/W receptor 1 antagonism | inhibition, % at 4.4 µM | hit rate 1.1% among 290,000 | AID 1861 | GPR7-expressing cells, fluorescence antagonist assay | P48145; in the data active = inhibition above about 16%, passing the limit was not always enough;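 also: cells stimulated with the agonist NPW; 0% = agonist with vehicle and 100% = vehicle without agonist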
# Target sequence (P48145 whole entry, looked up): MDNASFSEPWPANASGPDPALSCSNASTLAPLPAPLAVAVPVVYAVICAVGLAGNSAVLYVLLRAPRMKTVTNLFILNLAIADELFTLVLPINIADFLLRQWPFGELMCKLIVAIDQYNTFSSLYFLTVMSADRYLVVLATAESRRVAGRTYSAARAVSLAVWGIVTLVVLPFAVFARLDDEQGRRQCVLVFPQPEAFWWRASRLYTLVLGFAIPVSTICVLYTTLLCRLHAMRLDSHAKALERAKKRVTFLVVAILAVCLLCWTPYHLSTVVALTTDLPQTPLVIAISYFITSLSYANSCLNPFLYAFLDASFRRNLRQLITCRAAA
# GPR7 antag cf: confirmation of human GPR7 antagonists; shares compounds with GPR7 antagonist; GPR7-expressing cells, calcium fluorescence antagonist mode; inhibition, % at 4.4 µM; hit rate 52% among 2,400; in the data active = inhibition above about 24%;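 also: stimulated with the GPR7 agonist NPW; 0% = agonist plus vehicle and 100% = vehicle alone without agonist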
# MCHR1 antag: MCHR1 (human) antagonism in GPR7 counter-screen; inhibition, % at 4.4 µM; shares compounds with GPR7 antagonist; hit rate 62% among 2,400; MCHR1-expressing cells, fluorescence antagonist assay; in the data active = inhibition above about 22%;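 also: 0% = vehicle with agonist and 100% = vehicle without agonist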
# An asterisk follows results filed as active; ? = inconclusive; . = no result given. The list is not random: actives were taken first. Their share in the collection is about 4.8%.
SMILES,HSF1 inh,HSF-1 act,T cruzi repl,Jurkat NFkB inh,697 NFkB inh,GPR7 antagonist,GPR7 antag cf,MCHR1 antag
CCN(CC)S(=O)(=O)c1ccc(S(=O)(=O)N(Cc2ccccn2)Cc2ccco2)cc1,-7.3,9.2,16.0,-13.4,-2.2,-3.5,.,.
CNC(=S)N1N=C(c2ccc(OC)cc2)CC1c1ccc(N(C)C)cc1 (stereo not drawn),17.2,22.5,17.2,9.2,4.0,22.4*,8.5,33.3*
COc1cccc(/C=N/NC(N)=S)c1OS(=O)(=O)c1ccccc1,-7.3,8.4,-8.0,-10.2,-11.7,-4.0,.,.
O=C(Nc1ccc(Cl)cc1)Nc1nc(-c2ccccc2O)cs1,1.2,6.4,40.0,-1.6,-11.9,31.4*,67.2*,62.4*
COc1ccc2c(c1OC)C(=O)OC2Nc1nc2ccccc2s1 (stereo not drawn),-1.8,9.3,0.0,-5.4,1.7,-0.1,.,.
COc1ccc(C2=NOC(C(=O)Nc3ccc4c(c3)OCO4)C2)cc1OC (stereo not drawn),1.8,9.7,10.8,-1.3,-5.7,-6.1,.,.
CCn1c(CNC(=O)c2ccccc2Br)nnc1SCC(=O)Nc1nncs1,-16.0,-3.6,1.0,4.1,8.7,-2.2,.,.
CCC(C)(C(=O)NC1CCCCC1)N(Cc1cccs1)C(=O)CC1NC(=O)NC1=O (stereo not drawn),-10.8,-8.2,-0.8,-5.3,1.2,-9.4,.,.
Cc1ccc2[nH]c3c(c2c1)CCC3=O,2.2,-11.3,1.6,11.5,22.2,-0.9,.,.
Cc1c(C(=O)N(C)C)sc2nc(-c3ccccn3)[nH]c(=O)c12,2.4,-2.0,-16.4,-16.9,-5.8,0.7,.,.
CN1CCN(c2ccc(Cl)cc2NC(=O)/C=C/c2cccc(F)c2)CC1,-37.5,-48.8,27.0,11.9,4.6,26.7*,43.3*,28.4*
CC1CCN(C(=O)CCCC(=O)N2CCC(C)CC2)CC1,-1.6,-5.1,-5.0,-1.7,19.6,-14.6,.,.
CNC(=O)c1[nH]cnc1C(=O)Nc1ccccn1,2.1,-1.3,-6.0,-6.8,10.5,-10.3,.,.
N=c1n(CCN2CCCCC2)c2ccccc2n1CC(O)COc1ccccc1 (stereo not drawn),7.9,12.7,10.0,23.1,4.8,39.7*,39.9*,23.1*
COc1ccc(OCC(=O)Nc2ccc3c(c2)C(=O)NC3=O)cc1,-2.3,-2.2,-18.1,-25.0,-2.0,28.7*,25.7*,17.1
N=c1n(CCN2CCCCC2)c2ccccc2n1CC(O)c1cccc(Br)c1 (stereo not drawn),1.5,5.0,34.9,26.7,2.1,24.6*,48.1*,43.3*
Clc1cc2cccnc2c2ncccc12,.,.,.,18.8,10.9,.,.,.
O=C(NCC1CC1)Nc1ccccc1F,-1.1,4.3,-17.2,-3.8,10.3,98.7*,-7.3,14.5
Clc1cccc(CN2CCN(c3nc4nonc4nc3NC3CC3)CC2)c1,18.6,26.9,26.2,-2.2,19.4,27.2*,9.4,4.8
N=c1c(C(=O)NC2CCCCC2)cc2c(=O)n3ccccc3nc2n1CC1CCCO1 (stereo not drawn),2.4,-1.4,17.3,42.8,18.7,21.1*,27.1*,18.7
CC(C)NC(=O)c1ccc(-n2nc(C(F)(F)F)c3c2CCCC3)cc1,-6.5,-2.5,5.5,-8.5,-8.7,-7.9,.,.
COc1ccc(C=O)cc1COc1ccc(C)cc1[N+](=O)[O-],-3.9,3.5,-5.4,7.9,-20.7,31.4*,27.5*,61.0*
CN(C)C1=NC[C@H](Cc2ccccc2)N1CC1CCC(C(C)(C)C)CC1 (stereo partly drawn),0.8,1.6,-3.1,11.6,11.9,44.8*,40.9*,21.1
Nc1ncnc(N2CCc3ccccc32)c1[N+](=O)[O-],?,-50.4,-2.6,30.9,13.4,-11.9,.,.
CCN(CC(=O)Nc1c(F)cccc1F)C(=O)c1ccc(N2CCOCC2)c([N+](=O)[O-])c1,6.4,29.3,2.7,-32.4,4.8,.,.,.
COc1ccccc1N1CCN(C(=O)/C=C/c2cccc([N+](=O)[O-])c2)CC1,9.6,12.6,6.7,49.6,-15.5,31.5*,16.1,33.0*
CC1CN(CC(O)COC(c2ccc(Cl)cc2)c2ccc(Cl)cc2)CC(C)O1 (stereo not drawn),9.2,21.3,29.5,-0.8,10.4,21.0*,8.9,40.2*

# Compound activity (PubChem BioAssay)
